Assay results: ChEMBL document CHEMBL3862007, “Synthesis and antimicrobial activity of small cationic amphipathic aminobenzamide marine natural product mimics and evaluation of relevance against clinical isolates including ESBL-CARBA producing multi-resistant bacteria” (Bioorg Med Chem, 2016)

Legend:
[1] = tested on: Enterococcus faecium; test: Antibacterial activity against vancomycin-resistant Enterococcus faecium 50901530 after 24 hrs by microdilution method; type: functional; details: Enterococcus faecium, 50901530, 24 h
[2] = tested on: Pseudomonas aeruginosa; test: Antibacterial activity against multi-drug resistant/VIM producing Pseudomonas aeruginosa 50692520 after 24 hrs by microdilution method; type: functional; details: Pseudomonas aeruginosa, 50692520, 24 h
[3] = tested on: Klebsiella pneumoniae; test: Antibacterial activity against multi-drug resistant/VIM1 producing Klebsiella pneumoniae 50667959 after 24 hrs by microdilution method; type: functional; details: Klebsiella pneumoniae, 50667959, 24 h
[4] = tested on: Staphylococcus aureus; test: Antibacterial activity against methicillin resistant Staphylococcus aureus clinical isolate 85/2082 after 24 hrs by microdilution method; type: functional; details: isolate 85/2082, 24 h
[5] = tested on: Escherichia coli; test: Antibacterial activity against multi-drug resistant/NDM-1 producing Escherichia coli 50676002 after 24 hrs by microdilution method; type: functional; details: Escherichia coli, 50676002, 24 h
[6] = tested on: Acinetobacter baumannii; test: Antibacterial activity against multi-drug resistant/OXA-23 producing Acinetobacter baumannii K44-35 after 24 hrs by microdilution method; type: functional; details: K44-35, 24 h
[7] = tested on: Escherichia coli; test: Antibacterial activity against Escherichia coli clinical isolate after 24 hrs by microdilution method; type: functional
[8] = tested on: Klebsiella pneumoniae; test: Antibacterial activity against multi-drug resistant/KPC-2 producing Klebsiella pneumoniae K47-25 after 24 hrs by microdilution method; type: functional; details: K47-25, 24 h
[9] = tested on: Pseudomonas aeruginosa; test: Antibacterial activity against multi-drug resistant/VIM-4 producing Pseudomonas aeruginosa K34-73 after 24 hrs by microdilution method; type: functional; details: K34-73, 24 h
[10] = tested on: Staphylococcus aureus; test: Antibacterial activity against methicillin resistant Staphylococcus aureus IHT 99040 after 24 hrs by microdilution method; type: functional; details: IHT 99040, 24 h
[11] = tested on: Enterococcus faecium; test: Antibacterial activity against vancomycin-resistant Enterococcus faecium K36-18 after 24 hrs by microdilution method; type: functional; details: K36-18, 24 h
[12] = Selectivity index, ratio of hemolytic EC50 for human RBC to MIC for Staphylococcus aureus ATCC 9144
[13] = tested on: Staphylococcus aureus; test: Antibacterial activity against Staphylococcus aureus clinical isolate after 24 hrs by microdilution method; type: functional
[14] = tested on: Escherichia coli; test: Antibacterial activity against multi-drug resistant/NDM-1 producing Escherichia coli 50739822 after 24 hrs by microdilution method; type: functional; details: Escherichia coli, 50739822, 24 h
[15] = tested on: Escherichia coli; test: Antibacterial activity against multi-drug resistant/VIM-29 producing Escherichia coli 50639799 after 24 hrs by microdilution method; type: functional; details: Escherichia coli, 50639799, 24 h
[16] = tested on: Escherichia coli; test: Antibacterial activity against Escherichia coli ATCC 25922 after 48 hrs by microdilution method; type: functional; details: ATCC 25922, 48 h
[17] = tested on: Bacillus subtilis; test: Antibacterial activity against Bacillus subtilis 168 ATCC 23857 after 48 hrs by microdilution method; type: functional; details: subsp. subtilis str. 168 ATCC 23857, 48 h
[18] = tested on: Acinetobacter baumannii; test: Antibacterial activity against multi-drug resistant/OXA-58 producing Acinetobacter baumannii K12-21 after 24 hrs by microdilution method; type: functional; details: K12-21, 24 h
[19] = tested on: Pseudomonas aeruginosa; test: Antibacterial activity against multi-drug resistant/NDM1 producing Pseudomonas aeruginosa 50692172 after 24 hrs by microdilution method; type: functional; details: Pseudomonas aeruginosa, 50692172, 24 h
[20] = Antibacterial activity against methicillin-resistant Staphylococcus epidermidis RP62A CCUG 31568 (ATCC 35984) after 48 hrs by microdilution method; type: functional
Outline: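 Broth microdilution MIC against the reference-strain panel. Compounds were supplied as HCl salts for aqueous solubility in the test medium. Precipitation in the test buffer is flagged at higher concentrations.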

[21] = tested on: Klebsiella pneumoniae; test: Antibacterial activity against Klebsiella pneumoniae clinical isolate after 24 hrs by microdilution method; type: functional
[22] = tested on: Enterococcus faecium; test: Antibacterial activity against vancomycin-resistant Enterococcus faecium 50758899 after 24 hrs by microdilution method; type: functional; details: Enterococcus faecium, 50758899, 24 h
[23] = tested on: Pseudomonas aeruginosa; test: Antibacterial activity against Pseudomonas aeruginosa PAO1 DSM 19880 (ATCC 15692) after 48 hrs by microdilution method; type: functional
[24] = tested on: Acinetobacter baumannii; test: Antibacterial activity against multi-drug resistant/OXA-23 producing Acinetobacter baumannii K47-42 after 24 hrs by microdilution method; type: functional; details: K47-42, 24 h
[25] = tested on: Enterococcus sp.; test: Antibacterial activity against Enterococcus sp. clinical isolate after 24 hrs by microdilution method; type: functional
[26] = tested on: Klebsiella pneumoniae; test: Antibacterial activity against multi-drug resistant/OXA-245 producing Klebsiella pneumoniae 50625602 after 24 hrs by microdilution method; type: functional; details: Klebsiella pneumoniae, 50625602, 24 h
[27] = tested on: Pseudomonas aeruginosa; test: Antibacterial activity against multi-drug resistant/IMP-14 producing Pseudomonas aeruginosa K44-24 after 24 hrs by microdilution method; type: functional; details: K44-24, 24 h
[28] = tested on: Staphylococcus aureus; test: Antibacterial activity against methicillin resistant Staphylococcus aureus NCTC 10442 after 24 hrs by microdilution method; type: functional; details: NCTC 10442, 24 h
[29] = tested on: Pseudomonas aeruginosa; test: Antibacterial activity against multi-drug resistant/VIM-2 producing Pseudomonas aeruginosa K34-7 after 24 hrs by microdilution method; type: functional; details: K34-7, 24 h
[30] = tested on: Enterococcus faecium; test: Antibacterial activity against vancomycin-resistant Enterococcus faecium TUH50-22 after 24 hrs by microdilution method; type: functional; details: TUH50-22, 24 h
[31] = tested on: Klebsiella pneumoniae; test: Antibacterial activity against multi-drug resistant/NDM1/OXA-181 producing Klebsiella pneumoniae 50531633 after 24 hrs by microdilution method; type: functional; details: Klebsiella pneumoniae, 50531633, 24 h
[32] = tested on: Escherichia coli; test: Antibacterial activity against multi-drug resistant/IMP-26 producing Escherichia coli 50857972 after 24 hrs by microdilution method; type: functional; details: Escherichia coli, 50857972, 24 h
[33] = tested on: Acinetobacter baumannii; test: Antibacterial activity against multi-drug resistant/OXA-24 producing Acinetobacter baumannii K55-13 after 24 hrs by microdilution method; type: functional; details: K55-13, 24 h
[34] = tested on: Enterococcus faecium; test: Antibacterial activity against vancomycin-resistant Enterococcus faecium 50673722 after 24 hrs by microdilution method; type: functional; details: Enterococcus faecium, 50673722, 24 h
[35] = Hemolytic activity in human RBC after 1 hr; type: ADME, cell-based; details: Erythrocyte
[36] = tested on: Acinetobacter baumannii; test: Antibacterial activity against multi-drug resistant/OXA-23 producing Acinetobacter baumannii K63-58 after 24 hrs by microdilution method; type: functional; details: K63-58, 24 h
[37] = tested on: Escherichia coli; test: Antibacterial activity against multi-drug resistant/OXA-48 producing Escherichia coli 50579417 after 24 hrs by microdilution method; type: functional; details: Escherichia coli, 50579417, 24 h
[38] = tested on: Corynebacterium glutamicum; test: Antibacterial activity against Corynebacterium glutamicum ATCC 13032 after 48 hrs by microdilution method; type: functional; details: ATCC 13032, 48 h
[39] = tested on: Pseudomonas aeruginosa; test: Antibacterial activity against Pseudomonas aeruginosa clinical isolate after 24 hrs by microdilution method; type: functional
[40] = tested on: Staphylococcus aureus; test: Antibacterial activity against methicillin resistant Staphylococcus aureus N315 after 24 hrs by microdilution method; type: functional; details: N315, 24 h
[41] = tested on: Staphylococcus aureus; test: Antibacterial activity against methicillin resistant Staphylococcus aureus clinical isolate WIS after 24 hrs by microdilution method; type: functional
[42] = tested on: Staphylococcus aureus; test: Antibacterial activity against Staphylococcus aureus ATCC 9144 after 48 hrs by microdilution method; type: functional; details: ATCC 9144, 48 h
[43] = tested on: Klebsiella pneumoniae; test: Antibacterial activity against multi-drug resistant/NDM1 producing Klebsiella pneumoniae K66-45 after 24 hrs by microdilution method; type: functional; details: K66-45, 24 h
[44] = Aqueous solubility of the compound; type: physicochemical; details: buffer
[45] = Hemolytic activity in human RBC at 64 ug/ml after 1 hr relative to control; type: ADME, cell-based, Erythrocyte; details: red blood cells (RBC), read-out: Activity

CC(C)(C)c1cc(C(=O)Nc2cccc(C(=O)NCCNC(=N)N)c2)cc(C(C)(C)C)c1.Cl
MIC [1]: 8 µg/mL | MIC [2]: 16 µg/mL | MIC [3]: 16 µg/mL | MIC [4]: 8 µg/mL | MIC [5]: 16 µg/mL | MIC [6]: 32 µg/mL | MIC [7]: 16 µg/mL | MIC90 [7]: 16 µg/mL | MIC [8]: > 32 µg/mL | MIC [9]: > 32 µg/mL | MIC [10]: > 8 µg/mL | MIC [11]: 8 µg/mL | Selectivity Index [12]: 9.3 | MIC [13]: 4 µg/mL | MIC90 [13]: 4 µg/mL | MIC [14]: 32 µg/mL | MIC [15]: 16 µg/mL | MIC [16]: 8 µg/mL | MIC [17]: 4 µg/mL | MIC [18]: 32 µg/mL | MIC [19]: 16 µg/mL | MIC [20]: 4 µg/mL | MIC [21]: 16 µg/mL | MIC90 [21]: 16 µg/mL | MIC [22]: 8 µg/mL | MIC [23]: 8 µg/mL | MIC [24]: 32 µg/mL | MIC [25]: 16 µg/mL | MIC90 [25]: 8 µg/mL | MIC [26]: 16 µg/mL | MIC [27]: 16 µg/mL | MIC [28]: 8 µg/mL | MIC [29]: 16 µg/mL | MIC [30]: 8 µg/mL | MIC [31]: 16 µg/mL | MIC [32]: 16 µg/mL | MIC [33]: > 32 µg/mL | MIC [34]: 8 µg/mL | EC50 [35]: 37 µg/mL | MIC [36]: 32 µg/mL | MIC [37]: 32 µg/mL | MIC [38]: 2 µg/mL | MIC [39]: 8 µg/mL | MIC90 [39]: 16 µg/mL | MIC [40]: 8 µg/mL | MIC [41]: 8 µg/mL | MIC [42]: 4 µg/mL | MIC [43]: 16 µg/mL

CC(C)(C)c1cc(C(=O)Nc2ccc(CC(=O)NCCNC(=N)N)cc2)cc(C(C)(C)C)c1.Cl
Selectivity Index [12]: > 16 | solubility [44]: Insoluble | MIC [16]: 16 µg/mL | MIC [17]: 4 µg/mL | MIC [20]: 4 µg/mL | MIC [23]: 16 µg/mL | hemolysis at 1 h, 64 ug/ml [45]: 35% | EC50 [35]: > 64 µg/mL | MIC [38]: 2 µg/mL | MIC [42]: 4 µg/mL
